# Experimental data collected from several papers.
# Protocols differ between the studies behind these lines.
# Target: Serine/threonine-protein kinase Nek1 (NEK1, Homo sapiens, UniProt Q96PY6)
# Residues used in one study (Q96PY6 1-1258): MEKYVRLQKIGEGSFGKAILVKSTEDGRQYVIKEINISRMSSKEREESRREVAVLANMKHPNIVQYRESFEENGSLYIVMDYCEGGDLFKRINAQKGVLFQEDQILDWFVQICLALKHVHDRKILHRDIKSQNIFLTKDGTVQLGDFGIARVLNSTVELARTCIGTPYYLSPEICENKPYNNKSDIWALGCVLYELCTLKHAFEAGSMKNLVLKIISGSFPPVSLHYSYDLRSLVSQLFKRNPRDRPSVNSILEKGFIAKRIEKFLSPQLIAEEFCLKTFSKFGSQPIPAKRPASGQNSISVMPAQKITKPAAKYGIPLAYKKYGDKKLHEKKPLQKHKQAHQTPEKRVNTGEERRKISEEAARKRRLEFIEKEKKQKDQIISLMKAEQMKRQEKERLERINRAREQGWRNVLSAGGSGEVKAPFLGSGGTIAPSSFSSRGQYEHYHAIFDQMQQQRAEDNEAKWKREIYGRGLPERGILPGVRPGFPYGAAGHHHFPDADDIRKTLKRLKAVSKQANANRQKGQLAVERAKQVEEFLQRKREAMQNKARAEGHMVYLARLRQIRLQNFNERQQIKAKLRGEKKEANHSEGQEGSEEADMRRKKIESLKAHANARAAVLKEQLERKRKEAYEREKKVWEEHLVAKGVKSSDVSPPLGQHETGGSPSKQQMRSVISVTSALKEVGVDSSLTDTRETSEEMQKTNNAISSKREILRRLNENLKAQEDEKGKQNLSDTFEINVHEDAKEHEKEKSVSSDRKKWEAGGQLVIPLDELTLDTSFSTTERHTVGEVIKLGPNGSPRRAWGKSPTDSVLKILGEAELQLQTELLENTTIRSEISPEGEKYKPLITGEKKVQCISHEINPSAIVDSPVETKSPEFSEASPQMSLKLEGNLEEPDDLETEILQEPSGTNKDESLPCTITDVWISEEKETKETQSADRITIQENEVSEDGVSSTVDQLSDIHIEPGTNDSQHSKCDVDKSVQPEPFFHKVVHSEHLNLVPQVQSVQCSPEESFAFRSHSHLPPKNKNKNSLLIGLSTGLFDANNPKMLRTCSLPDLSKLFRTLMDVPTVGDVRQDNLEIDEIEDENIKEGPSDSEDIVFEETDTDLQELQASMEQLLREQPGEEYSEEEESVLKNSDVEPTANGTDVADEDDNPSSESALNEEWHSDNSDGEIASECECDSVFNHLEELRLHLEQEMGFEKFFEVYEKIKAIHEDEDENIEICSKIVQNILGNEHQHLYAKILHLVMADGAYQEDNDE
SMILES,test,system,conditions,endpoint,value
COc1cc(Nc2ncc(F)c(Nc3ccc4c(n3)NC(=O)C(C)(C)O4)n2)cc(OC)c1OC,"binding, competition with immobilised ligand",,10 µM,inhibition,96%
Cn1cc(-c2cc(F)cc(N3CCn4c(cc5c4CCCC5)C3=O)c2CO)cc(Nc2ccc(N3CCN(C4COC4)CC3)cn2)c1=O,"enzyme activity, inhibitor",,0.1 µM,inhibition,-3%
Cc1nn(C)cc1-c1nc2c(N3CCN(Cc4ccc(Cl)cc4)CC3)c(Cl)cnc2[nH]1,"binding, competition with immobilised ligand",,1 µM,remaining binding,82%
COc1ncccc1-c1cnn2ccc(N3CCN(C(=O)OC(C)C)CC3)nc12,"binding, competition with immobilised ligand",,1 µM,remaining binding,100%
O=C(NCc1ncc(C(F)(F)F)cc1Cl)c1ccc2c(c1)C1(CCS(=O)(=O)CC1)[C@@H](C1CC1)N2S(=O)(=O)c1ccc(F)cc1,"cell-free assay, competition with immobilised ligand",,1 µM,remaining binding,96%
Cn1cc(-c2cccc(N3CCc4c(sc5c4CC(C)(C)C5)C3=O)c2CO)cc(Nc2ccncn2)c1=O,"enzyme activity, inhibitor",,1 µM,inhibition,5%
CCN1CCN(Cc2ccc(NC(=O)c3ccc(C)c(/C=C/c4cnc5[nH]ccc5c4OC)c3)cc2C(F)(F)F)CC1,"target engagement in cells, inhibitor, chemoproteomics",A-375,50 nM,inhibition,-17%
Cn1cncc1[C@](O)(COc1ccc(C#N)cc1-c1ccc(OC(F)(F)F)cc1)c1ccc(C#N)cc1,"cell-free assay, competition with immobilised ligand",,1 µM,remaining binding,80%
CC(C)(C)c1cc(C=C(C#N)C#N)cc(Br)c1O,"enzyme activity, inhibitor",,0.5 µM,remaining activity,97.7%
Nc1ncc(-c2nc(N3CCOCC3)nc(N3CCOCC3)n2)c(C(F)F)n1,"binding, competition with immobilised ligand",,10 µM,remaining binding,99%
O=c1[nH]c2ccccc2n1C1CCN(Cc2ccc(-c3[nH]c4cc5ncnc5cc4nc3-c3ccccc3)cc2)CC1,cell-free assay,,0.5 µM,remaining signal,101%
COCc1c(-c2cc3cc(C)cc(OC)c3s2)c2c(N)ncnn2c1CN1CCNC(=O)C1,"cell-free assay, competition with immobilised ligand",,1 µM,inhibition,78%
